According to ChEMBL document CHEMBL4814044, “Design and synthesis, biological evaluation of bis-(1,2,3- and 1,2,4)-triazole derivatives as potential antimicrobial and antifungal agents” (2021):
Activity calls are given as the source filed them. The rule behind the calls is not given here.

Columns and labels:
Format in all cases: functional
Staphylococcus aureus = experiment: Antibacterial activity against Staphylococcus aureus MTCC 96 assessed as bacterial growth inhibition by microdilution method
Method in brief: (§1)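 Broth microdilution against Gram-positive and Gram-negative strains. The endpoint is the minimal inhibitory concentration, in µg/ml.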

Bacillus subtilis = experiment: Antibacterial activity against Bacillus subtilis MTCC 441 assessed as bacterial growth inhibition by microdilution method; method in brief: as §1
Pseudomonas aeruginosa = experiment: Antibacterial activity against Pseudomonas aeruginosa MTCC 424 assessed as bacterial growth inhibition by microdilution method; method in brief: as §1
Escherichia coli = experiment: Antibacterial activity against Escherichia coli MTCC 443 assessed as bacterial growth inhibition by microdilution method; method in brief: as §1
Aspergillus niger [1] = experiment: Antifungal activity against Aspergillus niger MTCC 404 assessed as zone of inhibition at 16.8 uM incubated for 2 days by cross streak plate method; details: MTCC 404, 48 h, time 2 day, read-out: IZ
Method in brief: (§2)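 Fungal strain (A. niger MTCC 404 or S. cerevisiae MTCC 1344) was incubated with the compound for 2 days at 37 °C. Growth inhibition was then assessed by the cross streak plate method.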

Aspergillus niger [2] = experiment: Antifungal activity against Aspergillus niger MTCC 404 assessed as zone of inhibition at 25.2 uM incubated for 2 days by cross streak plate method; details: MTCC 404, 48 h, time 2 day, read-out: IZ; method in brief: as §2
Aspergillus niger [3] = experiment: Antifungal activity against Aspergillus niger MTCC 404 assessed as zone of inhibition at 33.7 uM incubated for 2 days by cross streak plate method; details: MTCC 404, 48 h, time 2 day, read-out: IZ; method in brief: as §2
Saccharomyces cerevisiae [4] = experiment: Antifungal activity against Saccharomyces cerevisiae MTCC 1344 assessed as zone of inhibition at 16.8 uM incubated for 2 days by cross streak plate method; details: MTCC 1344, 48 h, time 2 day, read-out: IZ; method in brief: as §2
Saccharomyces cerevisiae [5] = experiment: Antifungal activity against Saccharomyces cerevisiae MTCC 1344 assessed as zone of inhibition at 25.2 uM incubated for 2 days by cross streak plate method; details: MTCC 1344, 48 h, time 2 day, read-out: IZ; method in brief: as §2
Saccharomyces cerevisiae [6] = experiment: Antifungal activity against Saccharomyces cerevisiae MTCC 1344 assessed as zone of inhibition at 33.7 uM incubated for 2 days by cross streak plate method; details: MTCC 1344, 48 h, time 2 day, read-out: IZ
Method in brief: (§3)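 S. cerevisiae MTCC 1344 cultures were incubated for 2 days at 37 °C and then tested by the cross streak plate method.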

[7] = Antioxidant activity assessed as DPPH radical scavenging activity
Aspergillus niger [8] = experiment: Antifungal activity against Aspergillus niger MTCC 404 assessed as zone of inhibition at 18.3 uM incubated for 2 days by cross streak plate method; details: MTCC 404, 48 h, time 2 day, read-out: IZ; method in brief: as §2
Aspergillus niger [9] = experiment: Antifungal activity against Aspergillus niger MTCC 404 assessed as zone of inhibition at 27.5 uM incubated for 2 days by cross streak plate method; details: MTCC 404, 48 h, time 2 day, read-out: IZ; method in brief: as §2
Aspergillus niger [10] = experiment: Antifungal activity against Aspergillus niger MTCC 404 assessed as zone of inhibition at 36.6 uM incubated for 2 days by cross streak plate method; details: MTCC 404, 48 h, time 2 day, read-out: IZ; method in brief: as §2
Saccharomyces cerevisiae [11] = experiment: Antifungal activity against Saccharomyces cerevisiae MTCC 1344 assessed as zone of inhibition at 18.3 uM incubated for 2 days by cross streak plate method; details: MTCC 1344, 48 h, time 2 day, read-out: IZ; method in brief: as §2
Saccharomyces cerevisiae [12] = experiment: Antifungal activity against Saccharomyces cerevisiae MTCC 1344 assessed as zone of inhibition at 27.5 uM incubated for 2 days by cross streak plate method; details: MTCC 1344, 48 h, time 2 day, read-out: IZ; method in brief: as §2
Saccharomyces cerevisiae [13] = experiment: Antifungal activity against Saccharomyces cerevisiae MTCC 1344 assessed as zone of inhibition at 36.6 uM incubated for 2 days by cross streak plate method; details: MTCC 1344, 48 h, time 2 day, read-out: IZ; method in brief: as §3
Aspergillus niger [14] = experiment: Antifungal activity against Aspergillus niger MTCC 404 assessed as zone of inhibition at 15.9 uM incubated for 2 days by cross streak plate method; details: MTCC 404, 48 h, time 2 day, read-out: IZ; method in brief: as §2
Aspergillus niger [15] = experiment: Antifungal activity against Aspergillus niger MTCC 404 assessed as zone of inhibition at 23.9 uM incubated for 2 days by cross streak plate method; details: MTCC 404, 48 h, time 2 day, read-out: IZ; method in brief: as §2
Aspergillus niger [16] = experiment: Antifungal activity against Aspergillus niger MTCC 404 assessed as zone of inhibition at 31.8 uM incubated for 2 days by cross streak plate method; details: MTCC 404, 48 h, time 2 day, read-out: IZ; method in brief: as §2
Saccharomyces cerevisiae [17] = experiment: Antifungal activity against Saccharomyces cerevisiae MTCC 1344 assessed as zone of inhibition at 15.9 uM incubated for 2 days by cross streak plate method; details: MTCC 1344, 48 h, time 2 day, read-out: IZ; method in brief: as §2
Saccharomyces cerevisiae [18] = experiment: Antifungal activity against Saccharomyces cerevisiae MTCC 1344 assessed as zone of inhibition at 23.9 uM incubated for 2 days by cross streak plate method; details: MTCC 1344, 48 h, time 2 day, read-out: IZ; method in brief: as §2
Saccharomyces cerevisiae [19] = experiment: Antifungal activity against Saccharomyces cerevisiae MTCC 1344 assessed as zone of inhibition at 31.8 uM incubated for 2 days by cross streak plate method; details: MTCC 1344, 48 h, time 2 day, read-out: IZ; method in brief: as §2
Aspergillus niger [20] = experiment: Antifungal activity against Aspergillus niger MTCC 404 assessed as zone of inhibition at 17.2 uM incubated for 2 days by cross streak plate method; details: MTCC 404, 48 h, time 2 day, read-out: IZ; method in brief: as §2
Aspergillus niger [21] = experiment: Antifungal activity against Aspergillus niger MTCC 404 assessed as zone of inhibition at 25.9 uM incubated for 2 days by cross streak plate method; details: MTCC 404, 48 h, time 2 day, read-out: IZ; method in brief: as §2
Aspergillus niger [22] = experiment: Antifungal activity against Aspergillus niger MTCC 404 assessed as zone of inhibition at 34.5 uM incubated for 2 days by cross streak plate method; details: MTCC 404, 48 h, time 2 day, read-out: IZ; method in brief: as §2
Saccharomyces cerevisiae [23] = experiment: Antifungal activity against Saccharomyces cerevisiae MTCC 1344 assessed as zone of inhibition at 17.2 uM incubated for 2 days by cross streak plate method; details: MTCC 1344, 48 h, time 2 day, read-out: IZ; method in brief: as §2
Saccharomyces cerevisiae [24] = experiment: Antifungal activity against Saccharomyces cerevisiae MTCC 1344 assessed as zone of inhibition at 25.9 uM incubated for 2 days by cross streak plate method; details: MTCC 1344, 48 h, time 2 day, read-out: IZ; method in brief: as §2
Saccharomyces cerevisiae [25] = experiment: Antifungal activity against Saccharomyces cerevisiae MTCC 1344 assessed as zone of inhibition at 34.5 uM incubated for 2 days by cross streak plate method; details: MTCC 1344, 48 h, time 2 day, read-out: IZ; method in brief: as §3

Structure (SMILES)	MIC (Staphylococcus aureus) [µg/mL]	MIC (Bacillus subtilis) [µg/mL]	MIC (Pseudomonas aeruginosa) [µg/mL]	MIC (Escherichia coli) [µg/mL]	zone of inhibition at 16.8 µM (Aspergillus niger [1]) [mm]	zone of inhibition at 25.2 µM (Aspergillus niger [2]) [mm]	zone of inhibition at 33.7 µM (Aspergillus niger [3]) [mm]	zone of inhibition at 16.8 µM (Saccharomyces cerevisiae [4]) [mm]	zone of inhibition at 25.2 µM (Saccharomyces cerevisiae [5]) [mm]	zone of inhibition at 33.7 µM (Saccharomyces cerevisiae [6]) [mm]	Activity [7]	further results
O=C(CSc1nnc(-c2ccccc2OCc2cn(-c3ccccc3)nn2)n1Cc1ccccc1)c1ccccc1	7.9	5	7.5	10	2	3	3	2	3	3	inactive	
O=C(CSc1nnc(-c2ccccc2OCc2cn(-c3ccccc3)nn2)n1-c1ccccc1)c1ccccc1	9.8	4.9	9.1	9.8							inactive	zone of inhibition at 18.3 µM (Aspergillus niger [8]): 2.1 mm; zone of inhibition at 27.5 µM (Aspergillus niger [9]): 3 mm; zone of inhibition at 36.6 µM (Aspergillus niger [10]): 3 mm; zone of inhibition at 18.3 µM (Saccharomyces cerevisiae [11]): 1.5 mm; zone of inhibition at 27.5 µM (Saccharomyces cerevisiae [12]): 2 mm; zone of inhibition at 36.6 µM (Saccharomyces cerevisiae [13]): 3 mm
O=C(CSc1nnc(-c2ccccc2OCc2cn(-c3ccc(Cl)cc3)nn2)n1Cc1ccccc1)c1ccccc1	9.7	5.2	9	10	6	8	8.2	5.8	5.7	7	inactive	
CC1(C)S[C@@H]2[C@H](NC(=O)[C@H](N)c3ccccc3)C(=O)N2[C@H]1C(=O)O [AMPICILLIN]	10	10	10	3.9								
O=C(CSc1nnc(-c2ccccc2OCc2cn(-c3ccc(Cl)cc3)nn2)n1Cc1ccccc1)c1ccc(Cl)cc1	8	4	8.2	8.5							inactive	zone of inhibition at 15.9 µM (Aspergillus niger [14]): 2 mm; zone of inhibition at 23.9 µM (Aspergillus niger [15]): 2 mm; zone of inhibition at 31.8 µM (Aspergillus niger [16]): 3 mm; zone of inhibition at 15.9 µM (Saccharomyces cerevisiae [17]): 2 mm; zone of inhibition at 23.9 µM (Saccharomyces cerevisiae [18]): 2 mm; zone of inhibition at 31.8 µM (Saccharomyces cerevisiae [19]): 3 mm
O=C(Sc1nnc(-c2ccccc2OCc2cn(-c3ccc(Cl)cc3)nn2)n1Cc1ccccc1)c1ccccc1	4.1	6.5	7.3	6.1							inactive	zone of inhibition at 17.2 µM (Aspergillus niger [20]): 5.3 mm; zone of inhibition at 25.9 µM (Aspergillus niger [21]): 6 mm; zone of inhibition at 34.5 µM (Aspergillus niger [22]): 7.6 mm; zone of inhibition at 17.2 µM (Saccharomyces cerevisiae [23]): 5 mm; zone of inhibition at 25.9 µM (Saccharomyces cerevisiae [24]): 7 mm; zone of inhibition at 34.5 µM (Saccharomyces cerevisiae [25]): 7.4 mm
O=C(CSc1nnc(-c2ccccc2OCc2cn(-c3ccccc3)nn2)n1Cc1ccccc1)c1ccc(Cl)cc1	9.5	5	8.8	9.1	1.5	3	3	2	3	3	inactive	
